Bioassay records: PubChem BioAssay, several laboratories
An excerpt weighted towards active compounds, which were near 1.8% of everything screened.
Ecoli rRNA inh – inhibitors of bacterial rRNA selective over humanized ribosomes; E. coli WT GFP vs humanized-ribosome RFP mutants, fluorescence, 24 h; hits give low values; DMSO median 0, no signal -100; hit rate 1.6% among 350,000; AID 720706; GFP signal change (wild-type ribosome), % (concentration not given with the values);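 active means significant combined selectivity score with lowered wild-type GFP, culture density cut under 30%, mutant RFP and density less affected; inactive means any of these conditions unmet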
iPSC survival up – enhancers of human iPSC single-cell survival. hiPSC single-cell survival, ATPlite luminescence; 100% = ROCK inhibitor wells, 0% = DMSO. hit rate 0.044% among 360,000. survival enhancement, % at 20 µM; in the data active means survival enhancement above about 18%;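 further: cells exposed to compounds for 16 hours before the ATP read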
DAGLB inh – diacylglycerol lipase beta (human) inhibition | AID 504411 | inhibition, % at 5.17 µM | Q8NCG7 | HEK293T DAGLB membrane lysate, EnzChek fluorogenic substrate | hit rate 0.059% among 340,000; in the data active means inhibition above about 34%;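 further: 0% = enzyme with vehicle and 100% = wells lacking enzyme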
Target sequence (Q8NCG7 whole entry, looked up): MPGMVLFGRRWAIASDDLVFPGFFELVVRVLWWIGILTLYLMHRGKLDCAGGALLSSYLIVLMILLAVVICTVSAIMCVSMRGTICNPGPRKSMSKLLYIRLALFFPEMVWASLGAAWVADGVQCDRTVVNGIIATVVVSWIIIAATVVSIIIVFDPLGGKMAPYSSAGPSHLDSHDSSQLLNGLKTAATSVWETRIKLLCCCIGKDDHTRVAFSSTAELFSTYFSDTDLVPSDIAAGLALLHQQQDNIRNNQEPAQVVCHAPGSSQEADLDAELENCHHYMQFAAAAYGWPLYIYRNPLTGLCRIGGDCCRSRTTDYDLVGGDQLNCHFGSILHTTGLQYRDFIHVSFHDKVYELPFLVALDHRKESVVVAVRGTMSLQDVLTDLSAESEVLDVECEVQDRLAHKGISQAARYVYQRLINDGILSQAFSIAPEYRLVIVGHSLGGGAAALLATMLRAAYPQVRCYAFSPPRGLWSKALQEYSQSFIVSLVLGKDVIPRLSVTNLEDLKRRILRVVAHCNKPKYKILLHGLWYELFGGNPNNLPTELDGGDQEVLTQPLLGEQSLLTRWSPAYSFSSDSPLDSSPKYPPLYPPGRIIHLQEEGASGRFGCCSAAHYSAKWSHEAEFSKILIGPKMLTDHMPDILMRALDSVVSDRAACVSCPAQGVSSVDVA
Cneo AK release – causes C. neoformans cell lysis; adenylate kinase release luminescence, 4 h; normalised: neutral wells 0, clomiphene wells 100; lysis activity, % at 15 µM; hit rate 0.2% among 360,000; AID 651654;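 active means mean lysis activity across replicates of at least 80%, whatever share of replicates individually reach that level; inactive means mean lysis activity below 80%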
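Assay system: log-phase C. neoformans yeast / Quantity: yeast cell density of 5 × 10^6 cells/mL / Medium: fresh YPD growth medium / Compound: single dose / Timing: static 4 h at 37 °C with compound, 1 h detection / Measured by: adenylate kinase release luminescence / Read-out: lysis from increased AK signal / Benchmarks: Clomiphene as positive lysis control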
MT1-MMP act inh – MT1-MMP (human) activation inhibition; P50281; HT1080 RFP-PRO-GFP cells, GFP/RFP ratio fluorescence, overnight; percent of plate control window, DMSO zero; GFP/RFP ratio change, % at 20 µM; hit rate 0.061% among 360,000;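 active means GFP/RFP ratio change of at least 30% with cell ATP level not reduced by more than half and red fluorescence within 50% of control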
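Assay system: HT1080 RFP-PRO-GFP cells. Benchmarks: DMSO vehicle wells and RFP-L50D-GFP reporter cell wells. Times: overnight cell settling, then overnight compound exposure, 37 °C, 5% CO2. Compound: 20 µM single dose, 1% DMSO. Read-out basis: GFP/RFP fluorescence ratio.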
SKN-1 inh – C. elegans SKN-1 inhibition; C. elegans VP596 Pgst-4::GFP/RFP ratio, acrylamide-induced, 24 h; hit rate 0.49% among 360,000; inhibition, % at 21.8 µM;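 active means interference check ratio from 0.5 to 1.5 plus GFP to RFP signal ratio inhibition reaching or exceeding a fixed threshold, cut at about 30% in these data, passing the limit was not always enough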
Numbers without * were called inactive; · = no result shown.

SMILES | Ecoli rRNA inh | iPSC survival up | DAGLB inh | Cneo AK release | MT1-MMP act inh | SKN-1 inh
Cc1cc(Cl)n2nc(C)c(-c3ccc(Cl)cc3)c2n1 | · | 21* | -4 | 0 | 5 | 1
COC(=O)c1cc(NC(=O)CN(c2ccc3c(c2)OCO3)S(C)(=O)=O)ccc1Cl | · | -2 | -3 | -1 | -2 | 36*
O=C(C[C@H]1CC[C@@H]2NC[C@@H](O)COC[C@H]2O1)NCCc1ccncc1 | 2 | · | · | 0 | · | ·
CC1(C)CC(=O)C(C=NCC(N)=O)=C(O)C1 | -23* | 1 | -1 | -1 | 2 | -10
Cc1sc(-n2cccc2)c(C(=O)O)c1C | · | 1 | -1 | -13 | 10 | 7
O=C(c1cnccn1)N1CC(=O)N2[C@H](CO)[C@H](c3ccc(C#CC4CCCC4)cc3)[C@H]2C1 | 2 | · | · | · | · | ·
CCCc1cn(CC[C@@H]2CC[C@@H](NC(=O)CCN3CCCCC3)[C@@H](CO)O2)nn1 | 1 | · | · | 1 | · | ·
O=C(C[C@@H]1CC[C@@H]2NC[C@H](O)COC[C@H]2O1)Nc1ccccc1 | 0 | · | · | -9 | · | ·
CCC(=O)N1CCN(c2ccc(NC(=O)c3ccc([N+](=O)[O-])o3)cc2Cl)CC1 | -3 | 1 | 1 | · | 8 | -2
Clc1nssc1=Nc1ccc(Br)cc1 | -52 | -1 | 1 | · | 1 | 94*
CC(C)C(=O)Nc1ccc2c(c1)C(=O)N(C)[C@@H]1CC[C@H](CC(=O)O)O[C@H]1CO2 | 1 | · | · | 0 | · | ·
COc1cccc(S(=O)(=O)N[C@H]2C=C[C@@H](CC(=O)NCc3ccccc3)O[C@H]2CO)c1 | 0 | · | · | -2 | · | ·
C=C1SC(Nc2c(C)cc(C)cc2C)=NC12CCCCC2 | -50* | 0 | -10 | 6 | -30 | -4
Cc1ccc(O)c(-c2cc(C(=O)Nc3ccc(S(=O)(=O)Nc4nccc(C)n4)cc3)[nH]n2)c1 | -29* | 1 | 5 | -1 | 17 | -4
Cc1ccc(S(=O)(=O)N(C)C[C@H]2Oc3c(cccc3N(C)C)C(=O)N([C@H](C)CO)C[C@H]2C)cc1 | 2 | · | · | -1 | · | ·
C[C@H]1CCCCO[C@H](CN(C)Cc2ccc(C(=O)O)cc2)[C@@H](C)CN([C@@H](C)CO)C(=O)c2cc(NC(=O)Nc3ccc(C(F)(F)F)cc3)ccc2O1 | 1 | · | · | -1 | · | ·
Nc1nc(N)nc(-c2ccc(Oc3ccccc3)cc2)n1 | -34* | -2 | -1 | -1 | 2 | 8
COc1ccc(OC)c(/C=C2\SC(=S)N(NS(=O)(=O)c3ccccc3)C2=O)c1 | -16 | 0 | 18 | · | -2 | 70
Cc1ccc(C)c(N2CN(CCC3=CCCCC3)CNC2=S)c1 | -28* | 2 | -1 | · | 0 | -1
N#Cc1cc(Sc2ccccn2)c(Sc2ccccn2)cc1C#N | · | -1 | -4 | 0 | -12 | -4
CCN(C(=O)CN1C(=O)S/C(=C\c2cccc(Cl)c2)C1=O)C1CCS(=O)(=O)C1 (stereo not drawn) | -1 | 0 | 2 | -3 | -3 | 37*
COc1ccc(NC(=O)Nc2ccc3c(c2)C(=O)N([C@@H](C)CO)C[C@H](C)[C@H](CN(C)C(=O)Cc2ccccc2)OCCCC[C@@H](C)O3)cc1 | 6 | · | · | 1 | · | ·
C[C@H](CO)N1C[C@H](C)[C@H](CN(C)Cc2ccccc2)Oc2ncc(-c3cccnc3)cc2C1=O | 0 | · | · | · | · | ·
COc1ccc(C=NNc2ccc([N+](=O)[O-])cc2S(=O)(=O)Nc2ccccc2C(=O)O)cc1OC | -23* | -1 | 15 | -7 | 2 | 7
O=C(Nc1nc(SCc2ccc(F)cc2)ns1)c1ccco1 | -56 | -1 | 5 | 2 | -3 | 54*
N=c1c2c(ncn1CCCO)Oc1ccc3ccccc3c1C2c1ccccc1 (stereo not drawn) | -19* | -1 | · | -1 | 0 | 1
COC(=O)/C=C/c1ccc(-n2ccnc2)cc1 | -30* | 0 | 1 | · | 0 | -5
C[C@H]1CN([C@@H](C)CO)C(=O)c2cc(NS(=O)(=O)c3ccccc3)ccc2O[C@@H]1CN(C)S(=O)(=O)c1ccc(Cl)cc1 | 0 | · | · | · | · | ·
CNS(=O)(=O)c1cccc(C(=O)NCC(c2cccs2)N(C)C)c1 (stereo not drawn) | · | 3 | 1 | 1 | -3 | -9
